This sample holds only a part of the variants without activity.
B1: tRNA (parent)
chain: GUUCCGUUGGCGUAAUGGUAACGCGUCUCCCUCCUAAGGAGAAGACUGCGGGUUCGAGUCCCGUACGGAACG

Variants of: B1
Experiment: yeast fitness relative to wild type (ratio to wild type); higher = fitter; tRNA-Arg(CCU), competitive growth, 37 C, YPD
Procedure, shortened: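 Genotype frequency changes were the basis for Darwinian fitness relative to wild type. The frequencies came from 100-nucleotide paired-end sequencing of gene amplicons from the start population and each end population of pooled yeast strains with tRNA-Arg(CCU) gene variants at the native locus. Competition ran in YPD at 37°C for 24 hours in six replicates, genotypes needed ≥ 100 starting reads, and estimates < 0.5 were set to 0.5.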

Variant	yeast fitness
GUUCCGUUGGCGUAAUGCUAACGUGUCUCCCUCCUAAGGAGACGAUUGCGGGUUCGAGUCCCCUAUGGAACG [G18C C24U A43C C46U G63C C66U]	≤ 0.5
GUUCCGUUGGCGUAAUGCUAACGUGUCUCCCUCCUAAGGUGAAGACUGCGGGUUCAAGUCCCGUGUGGAACG [G18C C24U A40U G56A A65G C66U]	≤ 0.5
GUUCCGUUGGCGUAAUGCUAACGCGUCUCGCUCCUAAGGAGAAGACUGCGGGUUCGAGUCCGGUACGGAACG [G18C C30G C62G]	≤ 0.5
GUUCCGUUGGCGUAAUGCUAACGCGUCUCCCUCCUAAGGAGAAGACUGCGGGUUCGAGUCCAGUACGCAACG [G18C C62A G68C]	≤ 0.5
GUUCCGUUGGCGUAAUGCUAACGGGUCUCCCUCUUAAGGAGAAGACUGAGGGUUCGAGUCCCGUACGGAACG [G18C C24G C34U C49A]	≤ 0.5
GUUCCGUUGGCGUAAUGCUAACGCGUCUUCCUCCUAAGAAGAAGACUGUGGGUUCCAGUCCCGUACGGAACG [G18C C29U G39A C49U G56C]	≤ 0.5
GUUCCGUUGGCGUAAUGCUAACGCGUCUUCCUCCUAAGGAGAAGACUGCCGGUUCGAGUCCCGUACGGAACG [G18C C29U G50C]	≤ 0.5
GUUCCGUUGGCGUAAUGCUAACGCGUCUCUUUCCUAAGGAGAAGACUACGGGUUCGAGUCCCGUACGGAACG [G18C C30U C31U G48A]	≤ 0.5
GUUCCGUUGGCGUAAUGCUAACGCGUGUCCCUCCUAAGGAGAAGAAUGCGGGUUCGAAACCCGUACGGAACG [G18C C27G C46A G58A U59A]	≤ 0.5
GUUCCGUUGGCGUAAUGCUAACGCGUCUCCGUCCUCAGGAGAAGGCUGCGGGUUCGAGUCCCGUGCGGAACG [G18C C31G A36C A45G A65G]	0.595
GUUCCGUUGGCGUAAUGCUAACGCGUCUCCUUCCUAAGGAGAAGAUUGCGGGUUCGAGUCCCGUACGGAACG [G18C C31U C46U]	≤ 0.5
GUUCCGUUGGCGUAAUGCUAACGCGUCUCCCUCCUAAGGAGAAGACUGCGGGUUUGAGUCCCGUACCGAACG [G18C C55U G67C]	0.565
GUUCCGUUGGCGUAAUGCUAACGCGUCUCCUUCCUAAGGAGAUGACUGCGGGUUCGAGUCCCGUACGGAACG [G18C C31U A43U]	0.588
GUUCCGUUGGCGUAAUGCUAACACCUCUCCCUCCUAGGGAGACGACUGCGGGUUGGAGUCCAGUACGAAACG [G18C G23A G25C A37G A43C C55G C62A G68A]	≤ 0.5
GUUCCGUUGGCGUAAUGCUAACGCGUCUCGCCCCUAAGGAGAAGACUGCGGGAUCGAGUCCCGUACGGAACG [G18C C30G U32C U53A]	≤ 0.5
GUUCCGUUGGCGUAAUGCUAACGCGUCUCCAUCCUAAGGAGAAGACUGCGGGUUCGAGUCCCGUACGGAACG [G18C C31A]	0.634
GUUCCGUUGGCGUAAUGCUAACACCCCUCCCUCCUAGGGAGACGACUGCGGGUUGGAGUCCCGUACGAAACG [G18C G23A G25C U26C A37G A43C C55G G68A]	≤ 0.5
GUUCCGUUGGCGUAAUGCUAACGCGUCUUCCUCCUAAGGAGAAGACUGCGGGUUCGAGUCCCGUACGGCACG [G18C C29U A69C]	≤ 0.5
GUUCCGUUGGCGUAAUGCUAACGCGUUUCCCUCCUAAGGAGAAGACUGCGGGUUCGAGUCCGAUAGGGGACG [G18C C27U C62G G63A C66G A69G]	≤ 0.5

Variant	yeast fitness
GUUCCGUUGGCGUAAUGCUAACGCGUUUCCCUCCUAAACAGAAGACUGCGGGUUCGAGUCCCGUACGGAACG [G18C C27U G38A G39C]	0.521
GUUCCGUUGGCGUAAUGCUAACGCGUCUCGCUCCUAAGGAGAAGACUGCGGGUUCGAGUCCCGUACGGAACG [G18C C30G]	≤ 0.5
GUUCCGUUGGCGUAAUGCUAACGCGUCUCACUCCUAAGGAGAAGACUGCGGGUUCGAGUCCCGUACGGAACG [G18C C30A]	0.642
GUUCCGUUGGCGUAAUGCUAACACCUCUCCCUCCUAGGGAGACGACUGCGGGUUGGAGUCCCGUACGGAACG [G18C G23A G25C A37G A43C C55G]	≤ 0.5
GUUCCGUUGGCGUAAUGCUAACGCGUCUCCCUGCUAAGGGGAAGACUGCGGGUUCGAGUCUCGUACGGAACG [G18C C33G A40G C61U]	≤ 0.5
GUUCCGUUGGCGUAAUGCUAACGCGUCUCCCUCCUAAGGAGAAGACUGUGGGUUCGAGUCCCGUACGGUACG [G18C C49U A69U]	≤ 0.5
GUUCCGUUGGCGUAAUGCUAACGCGUCUGCCUCCUAAGGAGAAGGCUGCGGGUUCGAGUCCCGUAUGGCACG [G18C C29G A45G C66U A69C]	≤ 0.5
GUUCCGUUGGCGUAAUGCUAACGCGUUUCCCUCCUAAGGAGAAGACUGCGGGUUGGAGUCCCGUACGGAACG [G18C C27U C55G]	0.67
GUUCCGUUGGCGUAAUGCUAACGCGUCUCCCUCGUAAGGAGAAGCCUGCGGGUUCGAGUCCCGUACGGAACG [G18C C34G A45C]	≤ 0.5
GUUCCGUUGGCGUAAUGCUAACGCGUCUCCCUCCUAAGGAGAAGACUGCGGGUUCGAGUCCCGUAAGGUACG [G18C C66A A69U]	≤ 0.5
GUUCCGUUGGCGUAAUGCUAACGCGUCUCCCUCCUAAGGAGAAGACUGCGGGUUCGAGUCCUGUACGGAACG [G18C C62U]	0.611
GUUCCGUUGGCGUAAUGCUAACGCGUCUCCCUCCUAAGGAGAAGACUGCGGGUUCGAGUCCAGUACGGAACG [G18C C62A]	≤ 0.5
GUUCCGUUGGCGUAAUGCUAACGCGUCUCCCUGCUAAGGAGAAGACUGGGGGUUCGAGUCCCGUACGGAACG [G18C C33G C49G]	≤ 0.5
GUUCCGUUGGCGUAAUGCUAACGCGUCUCCCUCCUAAGGAGAAGACUGAGGGUUCGAGUCGCGUACGGAACG [G18C C49A C61G]	0.694
GUUCCGUUGGCGUAAUGCUAACGCGUCUUCCUCUUAAGGAGAAGACUGCGGGUUCGACUCCCGUACGGAACG [G18C C29U C34U G58C]	≤ 0.5
GUUCCGUUGGCGUAAUGCUAACGUGUCUCCCUCCUAAGGUGAAGACUGCGGGUUUGAGACCCGUACGGAACG [G18C C24U A40U C55U U59A]	0.501
GUUCCGUUGGCGUAAUGCUAACGCGUCUCUCUCCUAAGGAGAAGACUGCGGGUUCGAGUCCCGAACGGAACG [G18C C30U U64A]	≤ 0.5
GUUCCGUUGGCGUAAUGCUAACGCGUCUCGCCCCUAAGGAGAAGACUGCGGGUUCGAGUCCCGUACGGAACG [G18C C30G U32C]	≤ 0.5
GUUCCGUUGGCGUAAUGCUAACGCGUGCCCCUCCUAAGGAGAAGACCGCGGGUUCGAGACCCGUGCGGAACG [G18C C27G U28C U47C U59A A65G]	0.61

From the RNAGym collection of RNA variant scans (doi:10.1126/science.aae0568)
